Experimental data collected from several papers.
BRD9: Bromodomain-containing protein 9 (BRD9, Homo sapiens, UniProt Q9H8M2)
PKMYT1: Membrane-associated tyrosine- and threonine-specific cdc2-inhibitory kinase (PKMYT1, Homo sapiens, UniProt Q99640)
PIP4K2A: Phosphatidylinositol 5-phosphate 4-kinase type-2 alpha (PIP4K2A, Homo sapiens, UniProt P48426)

COc1cc(-c2cc(C(C)=O)n3ccccc23)cc(OC)c1CN1CC(O)C1
ΔTm (BRD9; thermal stability, DSF; 200 µM): 14.8 °C

Cc1ncc(-c2cc3cc(-c4c(C)ccc(O)c4C)cnc3[nH]2)cn1
inhibition (PKMYT1; cell-free assay, TR-FRET; 0.1235 µM): 97.2%

CCN(C)Cc1c(OC)cc(-c2cc(C(C)=O)n3ccccc23)cc1OC
ΔTm (BRD9; thermal stability, DSF; 200 µM): 15.5 °C

CCN1/C(=C/C(C)=O)Sc2ccc(F)cc21
inhibition (Histamine H3 receptor (HRH3, Homo sapiens, UniProt Q9Y5N1); ligand displacement, radioligand; 10 µM): 0%

CC(=O)ON=C1C=CC(=C(C#N)c2ccccc2)C=C1
activity vs control (Serine/threonine-protein kinase haspin (HASPIN, Homo sapiens, UniProt Q8TF76); enzyme activity, inhibitor, ADP detection; 2 µM): 76%

CCC(=O)c1cc(-c2cc(OC)c(Cn3ccnc3)c(OC)c2)c2ccccn12
ΔTm (BRD9; thermal stability, DSF; 200 µM): 9.8 °C

NC/C(=C\F)COc1cccc(Cn2c(=S)[nH]c(=O)c3[nH]cnc32)c1
inhibition (Ileal sodium/bile acid cotransporter (SLC10A2, Homo sapiens, UniProt Q12908); transporter uptake, inhibitor; 30 µM): < 50%

Cc1cc(O)c(-c2ccc([C@@H](C)CN(C)C)cc2)c2c1[nH]c(=O)c1sccc12
inhibition (PIP4K2A; enzyme activity, inhibitor; 0.1 µM): -0.0609%

CN(C)CCOC(=O)COc1ccc(Cl)cc1
inhibition (Cannabinoid receptor 2 (CNR2, Homo sapiens, UniProt P34972); ligand displacement, radioligand; 1 µM, cell membranes): -3.85%

Cc1cc(F)cc2c(CCC(=O)N[C@@H]3C(=O)NC[C@H]3O)c(-c3ccc(F)cc3)[nH]c12
inhibition (Beta-2 adrenergic receptor (ADRB2, Homo sapiens, UniProt P07550); cell-free assay; 10 µM): -2%

COc1ccc2oc(-c3ccc4nc(N)oc4c3)c/c(=N\c3ccccc3NC(=O)CCN)c2c1
remaining binding (PIP4K2A; binding; 1 µM): 108%

CCCC[C@H](NC(C)=O)C(=O)N[C@H]1CC(=O)NCCCC[C@@H](C(=O)N2CCC[C@@H]2C(=O)N[C@@H](C(=O)N2CCC[C@@H]2C(N)=O)C(C)C)NC(=O)[C@H](Cc2c[nH]c3ccccc23)NC(=O)[C@H](CCCNC(=N)N)NC(=O)[C@@H](Cc2ccccc2)NC(=O)[C@@H]2CCCN2C1=O
Emax (Melanocortin receptor 5 (MC5R, Homo sapiens, UniProt P33032); cAMP, agonist): 102%

CCC(=O)c1cc(-c2cc(OC)c(Cn3ccnc3)cc2OC)c2ccccn12
ΔTm (BRD9; thermal stability, DSF; 200 µM): 9.5 °C

CCCCC(=O)Nc1ccc(-c2ccc3ncn(CCC)c(=O)c3c2)cn1
remaining binding (PKMYT1; binding, competition with immobilised ligand; 0.5 µM): 86%

COc1cc(-c2cc(C(C)=O)n3ccccc23)c(OC)cc1C(=O)N(C)C
ΔTm (BRD9; thermal stability, DSF; 200 µM): 13.5 °C

C1=C/COCc2cc(ccc2OCCN2CCCC2)Nc2nccc(n2)-c2cccc(c2)COC/1
remaining binding (Cyclin-dependent kinase-like 3 (CDKL3, Homo sapiens, UniProt Q8IVW4); binding; 0.1 µM): 5.9%

COc1cc(-c2cc(C(C)=O)n3ccccc23)c(OC)cc1C=O
ΔTm (BRD9; thermal stability, DSF; 200 µM): 8.3 °C

C#Cc1cc(-c2cc(Nc3nc(N[C@@H](C)c4ccc(F)cn4)ncc3Cl)n[nH]2)ccc1C=O
inhibition (G protein-coupled receptor kinase 6 (GRK6, Homo sapiens, UniProt P43250); enzyme activity, inhibitor; 0.2 µM): 18.9%
